How the values were obtained:
[1] = biological target: Metabotropic glutamate receptor 5 (Rattus norvegicus, UniProt P31424); assay: Positive allosteric modulator activity at rat mGlu5 in human HEK cells assessed as increase in calcium flux preincubated for 2.5 mins followed by gluatamate addition by Fluo-4 AM dye based calcium mobilization assay; format: cell-based
[2] = Clearance in Cynomolgus monkey plasma at 0.2 mg/kg, iv and measured upto 24 hrs by LC-MS/MS analysis; format: ADME, organism-based, Macaca fascicularis
Summary of the method: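 Single intravenous doses: mouse 1 mg/kg, SD rat 0.2 mg/kg, beagle dog 0.5 mg/kg, cynomolgus monkey 0.2 mg/kg. Plasma clearance, Vss and elimination half-life came from the plasma profiles. Values are means of two to three animals.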

[3] = Genotoxicity in Salmonella typhimurium TA98 by Ames test; format: toxicity; conditions: salmonella enterica subsp. enterica serovar typhimurium
Summary of the method: (§1)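 Ames bacterial reverse mutation test in strains TA98 and […], run with and without S9 metabolic activation.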

Kv1.5 = Kv1.5 (Homo sapiens, UniProt P22460); assay: Inhibition of Kv1.5 (unknown origin) at 10 uM; format: toxicity
Summary of the method: (§2)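 Cardiac ion channel electrophysiology (functional EP) panel, with percent inhibition measured at 10 μM.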

[4] = Tmax in CD-1 mouse plasma at 3 mg/kg, po and measured upto 24 hrs by LC-MS/MS analysis; format: ADME, organism-based
Summary of the method: (§3)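 Single-dose iv and oral PK in separate arms: mouse 1 mg/kg iv / 3 mg/kg po, SD rat 0.2/3, beagle 0.5/3, cynomolgus 0.2/3 mg/kg. Plasma parameters (Vss, Tmax, F) are means of two to three animals per species.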

[5] = Lipophilicity, logP of the compound; format: physicochemical; conditions: octanol/water
[6] = Cmax in Sprague-Dawley rat at 3 mg/kg, po and measured upto 24 hrs by LC-MS/MS analysis; format: ADME, organism-based; design: time < 24 hrs, dose 3 mg/kg, route po; conditions: in vivo
Summary of the method: (§4)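 Single oral 3 mg/kg dose in mouse, SD rat, beagle and cyno. Cmax is the peak total plasma concentration. Values are means of two to three animals.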

[7] = Metabolic stability in dog liver microsomes assessed as intrinsic clearance at 1 uM preincubated for 5 mins followed by NADPH addition and measured for 45 mins by LC/MS/MS analysis; format: ADME, Canis lupus familiaris, Microsome; conditions: time 50 min, read-out: CLH
Cytochrome P450 3A4 [8] = biological target: T1, Cytochrome P450 3A4 (Homo sapiens, UniProt P08684); assay: Induction of CYP3A4 in human hepatocytes; format: ADME, cell-based
Summary of the method: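 CYP1A2, 2B6 and 3A4 induction measured in human hepatocytes.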

[9] = Oral bioavailability in Beagle dog at 3 mg/kg and measured upto 24 hrs by LC-MS/MS analysis; format: ADME, organism-based, Canis lupus familiaris; conditions: in vivo; summary of the method: as §3
[10] = Tmax in Beagle dog at 3 mg/kg, po and measured upto 24 hrs by LC-MS/MS analysis; format: ADME, organism-based, Canis lupus familiaris; conditions: in vivo; summary of the method: as §3
[11] = biological target: Nuclear receptor subfamily 1 group I member 2 (Rattus norvegicus, UniProt Q9R1A7); assay: Activation of rat PXR
[12] = Cmax in Cynomolgus monkey at 3 mg/kg, po and measured upto 24 hrs by LC-MS/MS analysis; format: ADME, organism-based, Macaca fascicularis; design: dose 3 mg/kg, time < 24 hrs, route po; conditions: in vivo; summary of the method: as §4
[13] = Unbound drug concentration in Sprague-Dawley rat brain at 0.2 mg/kg, iv and measured upto 24 hrs by LC-MS/MS analysis; format: ADME, organism-based
[14] = Unbound brain-to-plasma concentration ratio in cynomolgus monkey at 0.2 mg/kg, iv and measured upto 1 hrs by LC-MS/MS analysis; format: ADME, organism-based, Macaca fascicularis; conditions: read-out: K(p,uu,brain)
[15] = Genotoxicity in Salmonella typhimurium […] by Ames test; format: toxicity; conditions: salmonella enterica subsp. enterica serovar typhimurium; summary of the method: as §1
[16] = Tmax in Cynomolgus monkey at 3 mg/kg, po and measured upto 24 hrs by LC-MS/MS analysis; format: ADME, organism-based, Macaca fascicularis; conditions: in vivo; summary of the method: as §3
[17] = Unbound brain-to-plasma concentration ratio in Sprague-Dawley rat at 0.2 mg/kg, iv and measured upto 24 hrs by LC-MS/MS analysis; format: ADME, organism-based; conditions: read-out: K(p,uu,brain)
P-gp (ABCB1) = P-gp (ABCB1) (Homo sapiens, UniProt P08183); assay: Substrate activity at human P-gp assessed as efflux ratio; format: ADME; conditions: not told
[18] = Metabolic stability in cynomolgus monkey liver microsomes assessed as intrinsic clearance at 1 uM preincubated for 5 mins followed by NADPH addition and measured for 45 mins by LC/MS/MS analysis; format: ADME, Macaca fascicularis, Microsome; conditions: time 50 min, read-out: CLH
[19] = biological target: Metabotropic glutamate receptor 7 (Rattus norvegicus, UniProt P35400); assay: Positive allosteric modulator activity at rat mGlu7 in human HEK cells co-expressing […] assessed as increase in by thallium flux preincubated for 2.5 mins followed by gluatamate addition by thallium flux assay; format: cell-based
[20] = Unbound brain-to-plasma concentration ratio in CD-1 mouse at 1 mg/kg,iv and measured upto 24 hrs by LC-MS/MS analysis; format: ADME, organism-based; conditions: read-out: K(p,uu,brain)
[21] = Oral bioavailability in CD-1 mouse plasma at 3 mg/kg and measured upto 24 hrs by LC-MS/MS analysis; format: ADME, organism-based; summary of the method: as §3
HCN4 = HCN4 (Homo sapiens, UniProt Q9Y3Q4); assay: Inhibition of HCN4 (unknown origin) at 10 uM; format: toxicity; summary of the method: as §2
[22] = Protein binding in cynomolgus monkey plasma assessed as fraction unbound incubated for 4 hrs by equilibrium dialysis based LC/MS/MS analysis; format: ADME, cell-free, Macaca fascicularis
[23] = biological target: Aryl hydrocarbon receptor (Rattus norvegicus, UniProt P41738); assay: Activation of rat AhR
hERG (KCNH2) = hERG (KCNH2) (Homo sapiens, UniProt Q12809); assay: Inhibition of human ERG at 10 uM; format: toxicity
Summary of the method: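 Eurofins Cardiac Profiler functional electrophysiology panel of potassium, calcium and sodium cardiac ion channels, including hERG. Compound tested at 10 μM, reported as percent inhibition.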

Kir2.1 = Kir2.1 (Homo sapiens, UniProt Q7Z4S6); assay: Inhibition of Kir2.1 (unknown origin) at 10 uM; format: toxicity; summary of the method: as §2
Cav1.2 = Cav1.2 (Homo sapiens, UniProt Q13936); assay: Inhibition of Cav1.2 (unknown origin) at 10 uM; format: toxicity; summary of the method: as §2
Kv4.3/KChIP2 = Kv4.3/KChIP2 (Homo sapiens, UniProt Q9NS61+Q9UK17); assay: Inhibition of Kv4.3/KChIP2 (unknown origin) at 10 uM; format: toxicity; summary of the method: as §2
[24] = AUC in Sprague-Dawley rat at 30 mg/kg, po administered as spray-dried dispersion formulation and measured after 24 hrs by LC-MS/MS analysis; format: ADME, organism-based; design: dose 30 mg/kg, time 24 hrs, route po; conditions: in vivo
Summary of the method: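 Rats were dosed orally at 3, 10 and 30 mg/kg with a spray-dried dispersion of the free base and HPMCP-HP55 polymer (25%/75%), in 30% Dexolve. Total plasma Cmax and AUC were measured, N = 3.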

[25] = Protein binding in dog plasma assessed as fraction unbound incubated for 4 hrs by equilibrium dialysis based LC/MS/MS analysis; format: ADME, cell-free, Canis lupus familiaris
[26] = biological target: Aryl hydrocarbon receptor (Homo sapiens, UniProt P35869); assay: Activation of human AhR
Cytochrome P450 3A4 [27] = biological target: T1, Cytochrome P450 3A4; assay: Inhibition of CYP3A4 in human liver microsomes using midazolam as substrate preincubated for 15 mins followed by NADPH addition and measured after 8 mins by LC/MS/MS analysis; format: ADME, Microsome
[28] = Cmax in CD-1 mouse plasma at 3 mg/kg, po and measured upto 24 hrs by LC-MS/MS analysis; format: ADME, organism-based; design: time < 24 hrs, dose 3 mg/kg, route po; summary of the method: as §4
[29] = Brain to plasma permeability coefficient, Kp in CD-1 mouse plasma at 1 mg/kg,iv and measured upto 24 hrs by LC-MS/MS analysis; format: ADME, organism-based
Summary of the method: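 Total brain to total plasma partition coefficient (Kp) measured in mouse, SD rat and cynomolgus monkey. The unbound ratio (Kp,uu) was corrected with brain homogenate binding. Values are means of two to three animals.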

T1 sequence (P08684 whole entry): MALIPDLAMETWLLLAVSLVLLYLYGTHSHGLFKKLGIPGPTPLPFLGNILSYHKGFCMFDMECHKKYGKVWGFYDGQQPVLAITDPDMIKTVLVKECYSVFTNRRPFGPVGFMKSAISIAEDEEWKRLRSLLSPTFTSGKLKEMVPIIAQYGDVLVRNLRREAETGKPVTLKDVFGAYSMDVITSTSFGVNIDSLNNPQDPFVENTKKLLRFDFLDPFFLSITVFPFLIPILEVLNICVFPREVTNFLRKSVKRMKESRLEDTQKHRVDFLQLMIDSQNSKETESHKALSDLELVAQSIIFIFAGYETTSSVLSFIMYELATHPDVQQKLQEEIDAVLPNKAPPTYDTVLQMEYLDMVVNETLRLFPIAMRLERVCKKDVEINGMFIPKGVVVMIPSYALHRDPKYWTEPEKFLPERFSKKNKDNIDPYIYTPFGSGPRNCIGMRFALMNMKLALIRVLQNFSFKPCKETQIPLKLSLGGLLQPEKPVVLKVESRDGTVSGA
Sequence of Metabotropic glutamate receptor 5 (P31424 whole entry): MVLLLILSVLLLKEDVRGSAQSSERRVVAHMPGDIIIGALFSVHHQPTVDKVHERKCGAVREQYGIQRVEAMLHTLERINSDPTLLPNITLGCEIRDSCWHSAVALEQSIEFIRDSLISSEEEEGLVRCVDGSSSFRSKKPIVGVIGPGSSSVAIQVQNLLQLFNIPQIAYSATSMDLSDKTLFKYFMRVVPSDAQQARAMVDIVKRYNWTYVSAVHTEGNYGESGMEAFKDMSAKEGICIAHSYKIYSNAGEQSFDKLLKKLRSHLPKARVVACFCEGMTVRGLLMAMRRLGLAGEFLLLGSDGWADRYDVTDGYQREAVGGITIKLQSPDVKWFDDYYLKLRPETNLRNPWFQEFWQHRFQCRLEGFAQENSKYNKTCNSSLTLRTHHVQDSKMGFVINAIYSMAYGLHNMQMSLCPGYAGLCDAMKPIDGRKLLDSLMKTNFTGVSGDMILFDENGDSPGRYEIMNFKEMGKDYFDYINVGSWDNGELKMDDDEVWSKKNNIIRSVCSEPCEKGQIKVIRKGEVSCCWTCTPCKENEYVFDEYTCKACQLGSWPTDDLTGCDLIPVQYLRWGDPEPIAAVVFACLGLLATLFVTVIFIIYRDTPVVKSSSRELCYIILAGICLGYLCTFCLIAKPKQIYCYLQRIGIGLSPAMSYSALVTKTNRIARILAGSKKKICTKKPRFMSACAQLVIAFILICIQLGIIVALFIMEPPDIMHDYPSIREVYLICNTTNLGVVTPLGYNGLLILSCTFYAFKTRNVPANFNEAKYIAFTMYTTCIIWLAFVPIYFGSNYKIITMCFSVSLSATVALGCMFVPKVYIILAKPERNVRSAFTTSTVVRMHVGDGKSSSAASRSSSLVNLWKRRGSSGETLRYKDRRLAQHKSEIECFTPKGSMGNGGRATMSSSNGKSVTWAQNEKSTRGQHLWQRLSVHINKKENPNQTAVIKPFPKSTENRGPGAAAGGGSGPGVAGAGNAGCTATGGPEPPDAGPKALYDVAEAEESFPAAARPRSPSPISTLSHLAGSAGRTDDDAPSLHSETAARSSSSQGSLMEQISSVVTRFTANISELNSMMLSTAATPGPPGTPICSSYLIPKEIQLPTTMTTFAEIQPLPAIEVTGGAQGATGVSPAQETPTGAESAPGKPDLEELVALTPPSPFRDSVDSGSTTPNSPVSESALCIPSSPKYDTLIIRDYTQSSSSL
Sequence of Aryl hydrocarbon receptor (Homo sapiens, UniProt P35869) (P35869 whole entry): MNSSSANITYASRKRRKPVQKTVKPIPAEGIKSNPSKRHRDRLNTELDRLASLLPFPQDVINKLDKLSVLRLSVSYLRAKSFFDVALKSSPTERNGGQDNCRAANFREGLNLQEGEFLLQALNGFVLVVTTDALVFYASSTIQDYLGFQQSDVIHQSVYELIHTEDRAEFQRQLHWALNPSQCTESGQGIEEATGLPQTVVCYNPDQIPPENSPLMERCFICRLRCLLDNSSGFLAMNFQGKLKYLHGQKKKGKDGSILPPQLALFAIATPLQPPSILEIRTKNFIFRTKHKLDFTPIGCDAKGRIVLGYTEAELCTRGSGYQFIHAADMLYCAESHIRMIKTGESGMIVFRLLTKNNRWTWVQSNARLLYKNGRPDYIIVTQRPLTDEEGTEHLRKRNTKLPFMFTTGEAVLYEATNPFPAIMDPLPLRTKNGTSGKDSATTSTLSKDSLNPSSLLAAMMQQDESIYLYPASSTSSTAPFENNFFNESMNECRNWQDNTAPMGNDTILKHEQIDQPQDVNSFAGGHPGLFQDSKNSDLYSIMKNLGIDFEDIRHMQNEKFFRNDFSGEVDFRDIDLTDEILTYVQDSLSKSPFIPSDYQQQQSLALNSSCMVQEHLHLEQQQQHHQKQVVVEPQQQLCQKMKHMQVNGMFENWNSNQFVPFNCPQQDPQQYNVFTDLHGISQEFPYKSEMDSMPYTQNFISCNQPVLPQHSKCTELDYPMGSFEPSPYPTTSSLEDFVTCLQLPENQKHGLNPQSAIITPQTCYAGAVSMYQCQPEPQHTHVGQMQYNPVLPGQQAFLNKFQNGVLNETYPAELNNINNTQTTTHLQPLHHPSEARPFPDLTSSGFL
Sequence of HCN4 (Q9Y3Q4 whole entry): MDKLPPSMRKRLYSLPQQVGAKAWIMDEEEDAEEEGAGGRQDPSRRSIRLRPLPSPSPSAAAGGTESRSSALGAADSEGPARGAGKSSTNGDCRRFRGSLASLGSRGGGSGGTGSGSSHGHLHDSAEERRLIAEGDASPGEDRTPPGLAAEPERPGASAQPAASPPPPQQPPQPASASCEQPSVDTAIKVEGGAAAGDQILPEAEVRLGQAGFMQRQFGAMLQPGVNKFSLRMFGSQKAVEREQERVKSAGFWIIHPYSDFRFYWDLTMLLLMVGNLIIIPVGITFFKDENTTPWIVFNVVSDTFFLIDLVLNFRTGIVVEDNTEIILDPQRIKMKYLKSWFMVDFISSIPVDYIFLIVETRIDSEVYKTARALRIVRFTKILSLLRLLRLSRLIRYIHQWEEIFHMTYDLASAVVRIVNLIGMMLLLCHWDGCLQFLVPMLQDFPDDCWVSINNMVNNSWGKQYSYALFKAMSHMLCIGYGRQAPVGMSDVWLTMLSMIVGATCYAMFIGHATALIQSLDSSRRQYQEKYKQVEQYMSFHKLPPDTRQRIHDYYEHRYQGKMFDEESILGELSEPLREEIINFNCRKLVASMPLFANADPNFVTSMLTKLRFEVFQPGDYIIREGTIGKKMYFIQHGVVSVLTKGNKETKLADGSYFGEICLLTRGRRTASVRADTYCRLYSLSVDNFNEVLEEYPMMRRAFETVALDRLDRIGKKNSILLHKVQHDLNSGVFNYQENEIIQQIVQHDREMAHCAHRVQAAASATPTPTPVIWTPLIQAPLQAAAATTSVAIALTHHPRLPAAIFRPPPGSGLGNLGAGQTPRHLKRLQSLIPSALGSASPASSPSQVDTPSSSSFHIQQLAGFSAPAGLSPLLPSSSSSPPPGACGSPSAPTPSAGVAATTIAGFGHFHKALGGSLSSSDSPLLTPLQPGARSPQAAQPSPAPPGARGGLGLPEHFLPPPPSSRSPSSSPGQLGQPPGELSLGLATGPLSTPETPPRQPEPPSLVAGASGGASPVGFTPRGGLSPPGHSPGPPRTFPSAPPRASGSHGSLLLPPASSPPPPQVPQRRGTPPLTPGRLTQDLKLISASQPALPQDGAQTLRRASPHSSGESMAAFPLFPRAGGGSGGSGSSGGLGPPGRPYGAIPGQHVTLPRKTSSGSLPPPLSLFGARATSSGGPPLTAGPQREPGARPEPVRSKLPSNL
Sequence of Aryl hydrocarbon receptor (Rattus norvegicus, UniProt P41738) (P41738 whole entry): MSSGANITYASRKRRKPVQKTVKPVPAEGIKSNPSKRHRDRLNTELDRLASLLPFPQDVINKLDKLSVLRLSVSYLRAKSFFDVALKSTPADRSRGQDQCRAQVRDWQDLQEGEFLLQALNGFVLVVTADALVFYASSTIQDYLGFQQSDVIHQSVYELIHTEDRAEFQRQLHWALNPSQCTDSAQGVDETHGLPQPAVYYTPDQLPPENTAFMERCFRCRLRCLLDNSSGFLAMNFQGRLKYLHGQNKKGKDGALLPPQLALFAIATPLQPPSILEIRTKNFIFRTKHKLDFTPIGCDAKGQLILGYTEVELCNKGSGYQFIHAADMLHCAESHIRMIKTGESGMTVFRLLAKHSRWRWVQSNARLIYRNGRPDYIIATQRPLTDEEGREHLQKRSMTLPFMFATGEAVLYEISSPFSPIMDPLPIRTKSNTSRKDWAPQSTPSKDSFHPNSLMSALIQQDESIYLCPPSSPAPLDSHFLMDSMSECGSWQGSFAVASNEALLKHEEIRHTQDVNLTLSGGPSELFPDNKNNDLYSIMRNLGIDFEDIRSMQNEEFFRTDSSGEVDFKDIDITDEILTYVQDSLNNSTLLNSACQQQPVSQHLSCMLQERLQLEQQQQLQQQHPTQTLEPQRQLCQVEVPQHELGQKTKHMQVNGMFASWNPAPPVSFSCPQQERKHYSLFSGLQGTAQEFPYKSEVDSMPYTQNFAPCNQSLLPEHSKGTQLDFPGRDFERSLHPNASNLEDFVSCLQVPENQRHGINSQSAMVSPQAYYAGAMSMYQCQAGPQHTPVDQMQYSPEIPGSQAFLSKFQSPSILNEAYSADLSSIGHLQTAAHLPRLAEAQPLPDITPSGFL
Sequence of Nuclear receptor subfamily 1 group I member 2 (Q9R1A7 whole entry): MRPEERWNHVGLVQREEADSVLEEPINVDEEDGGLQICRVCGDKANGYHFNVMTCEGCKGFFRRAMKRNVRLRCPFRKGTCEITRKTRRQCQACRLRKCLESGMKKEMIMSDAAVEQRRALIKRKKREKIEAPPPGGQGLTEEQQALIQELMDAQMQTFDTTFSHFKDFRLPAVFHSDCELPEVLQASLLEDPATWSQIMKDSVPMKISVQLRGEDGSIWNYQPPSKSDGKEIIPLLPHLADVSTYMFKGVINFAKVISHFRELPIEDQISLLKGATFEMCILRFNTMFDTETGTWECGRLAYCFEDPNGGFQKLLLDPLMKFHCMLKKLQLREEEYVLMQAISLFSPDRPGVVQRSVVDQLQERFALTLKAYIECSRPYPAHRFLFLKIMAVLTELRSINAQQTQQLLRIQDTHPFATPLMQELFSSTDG

FC(F)(F)c1nccc2cc(Nc3n[nH]c4ncccc34)ccc12
EC50 [1]: > 10 µM
clearance [2]: 17.1 mL/min/kg
Activity [3]: Non-Toxic
inhibition at 10 µM (Kv1.5): < 50%
Tmax [4]: 0.42 h
logP [5]: 3.78
Cmax [6]: 1440 nM
CLint scaled at 1 µM [7]: 18.1 mL/min/kg
Activity (Cytochrome P450 3A4 [8]): Not Active
bioavailability [9]: 37.5%
Tmax [10]: 1 h
Activity [11]: Not Active
Cmax [12]: 260 nM
fraction unbound at 24 h [13]: > 0.001
Kp uu at 1 h [14]: 0.07
Activity [15]: Non-Toxic
Tmax [16]: 6 h
Kp uu at 24 h [17]: 0.09
efflux ratio (P-gp (ABCB1)): 1.3
CLint scaled at 1 µM [18]: 8.8 mL/min/kg
EC50 [19]: > 10 µM
Kp uu at 24 h [20]: 0.16
bioavailability [21]: 79%
inhibition at 10 µM (HCN4): < 50%
fraction unbound at 4 h [22]: 0.016
Activity [23]: Not Active
inhibition at 10 µM (hERG (KCNH2)): < 50%
inhibition at 10 µM (Kir2.1): < 50%
inhibition at 10 µM (Cav1.2): < 50%
inhibition at 10 µM (Kv4.3/KChIP2): < 50%
AUC at 24 h [24]: 83.9 µM·h
fraction unbound at 4 h [25]: 0.014
Activity [26]: Not Active
IC50 (Cytochrome P450 3A4 [27]): > 30 µM
Cmax [28]: 1100 nM
Kp at 24 h [29]: 0.78
